≈ marks a conversion by molar mass, not a printed value.
Legend:
[1] = Elimination half life in neutropenic ICR mouse infected with methicillin-sensitive Staphylococcus aureus ATCC 29213 at 6.25 mg/kg, sc by HPLC; assay type: ADME, organism-based; parameters: dose 6.25 mg/kg, route subcutaneous; conditions: in vivo, read-out: beta t1/2 (converted)
In short: (§1)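 Neutropenic female ICR mice (cyclophosphamide 150 and 100 mg/kg ip, 4 days and 1 day before inoculation), both thighs inoculated im with ~10^7 CFU/ml of ATCC 29213. Single sc doses of 50, 25, 12.5 or 6.25 mg/kg. Cardiac blood taken from groups of six at 8–12 times over 0.5–24 h. Serum measured by HPLC (linear 0.05–5 µg/ml). Two-compartment fit by nonlinear least squares; AUC by trapezoidal rule.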

[2] = Plasma protein binding in mouse; assay type: ADME, cell-free; conditions: read-out: PPB (converted)
[3] = fAUC/MIC in hospital-acquired methicillin-resistant Staphylococcus aureus isolate 152-infected neutropenic ICR mouse at 50% effective exposure index; assay type: functional
In short: (§2)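 Single-dose serum PK in infected neutropenic mice (sc 6.25–50 mg/kg; HPLC; two-compartment fit; AUC by trapezoidal rule; lower doses simulated). Free fraction from ultrafiltration of spiked mouse serum, in triplicate. Free exposures divided by modal MIC and plotted against 24-h log10 CFU change with a sigmoidal Emax model; EI50, EI80 and stasis values read from the fitted curves.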

Serum = test: fAUC in serum of methicillin-sensitive Staphylococcus aureus ATCC 29213-infected neutropenic ICR mouse at 1.56 to 400 mg/kg, sc by HPLC; assay type: ADME, organism-based; parameters: dose 1.56-400 mg/kg, route subcutaneous; conditions: in vivo
[4] = fAUC/MIC in methicillin-sensitive Staphylococcus aureus ATCC 25923-infected neutropenic ICR mouse at 50% effective exposure index; assay type: functional
[5] = r2 for fT>MIC in hospital-acquired methicillin-resistant Staphylococcus aureus isolate 152-infected neutropenic ICR mouse
Staphylococcus aureus [6] = test: Antimicrobial activity against community acquired methicillin-resistant Staphylococcus aureus isolate 147 infected in neutropenic ICR mouse assessed as change in bacterial load after 24 hrs; assay type: functional
In short: (§3)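 Female ICR mice (~25 g) made neutropenic with cyclophosphamide 150 and 100 mg/kg ip, 4 and 1 days before infection. Each thigh inoculated im with 0.1 ml of ~10^7 CFU/ml from an overnight subculture. Tigecycline sc (0.2 ml) given 2 h later as single or multiple doses of 1.56–50 mg/kg, 1.56–400 mg/kg/day, 3 mice/group. Saline-injected controls. Thighs harvested at 24 h, homogenized in saline, plated on blood agar; log10 CFU change vs 0-h controls.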

[7] = Protein binding in methicillin-sensitive Staphylococcus aureus ATCC 29213-infected neutropenic ICR mouse serum at 6.25 mg/kg, sc by HPLC; assay type: ADME, organism-based; parameters: dose 6.25 mg/kg, route subcutaneous; conditions: read-out: PB (converted)
[8] = fAUC/MIC in hospital-acquired methicillin-resistant Staphylococcus aureus isolate 152-infected neutropenic ICR mouse at stasis dose; assay type: functional; in short: as §2
Staphylococcus aureus [9] = test: Antimicrobial activity against hospital-acquired methicillin-resistant Staphylococcus aureus isolate 152 infected in neutropenic ICR mouse assessed as change in bacterial load after 24 hrs; assay type: functional; in short: as §3
[10] = Tmax in neutropenic ICR mouse infected with Staphylococcus aureus ATCC 29213 at 25 mg/kg, sc by HPLC; assay type: ADME, organism-based; parameters: dose 25 mg/kg, route subcutaneous; conditions: in vivo; in short: as §1
Staphylococcus aureus [11] = test: Antimicrobial activity against community-acquired methicillin-resistant Staphylococcus aureus isolate 156 infected in neutropenic ICR mouse assessed as decrease in bacterial density at 1.56 to 400 mg/kg, sc after 24 hrs; assay type: functional; conditions: dose mg/kg 1.56-400; route subcutaneous; in short: as §3
[12] = fAUC/MIC in hospital-acquired methicillin-resistant Staphylococcus aureus isolate 56-infected neutropenic ICR mouse at stasis dose; assay type: functional; in short: as §2
[13] = Cmax in neutropenic ICR mouse infected with Staphylococcus aureus ATCC 29213 at 50 mg/kg, sc by HPLC; assay type: ADME, organism-based; parameters: dose 50 mg/kg, route subcutaneous; conditions: in vivo; in short: as §1
[14] = fAUC/MIC in community acquired methicillin-resistant Staphylococcus aureus isolate 156 infected-immunocompetent ICR mouse at […], sc QD; assay type: functional
[15] = fAUC/MIC in hospital-acquired methicillin-resistant Staphylococcus aureus isolate 56-infected neutropenic ICR mouse at 80% effective exposure index; assay type: functional; in short: as §2
[16] = AUC (0 to 24 hrs) in neutropenic ICR mouse infected with Staphylococcus aureus ATCC 29213 at 6.25 mg/kg, sc by HPLC; assay type: ADME, organism-based; parameters: time < 24 hr, dose 6.25 mg/kg, route subcutaneous; conditions: plasma; in short: as §1
[17] = fAUC/MIC in methicillin-sensitive Staphylococcus aureus ATCC 29213-infected neutropenic ICR mouse at stasis dose; assay type: functional
In short: (§4)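 fT>MIC, fCmax/MIC and fAUC/MIC were built from the serum pharmacokinetics, protein binding, modal broth-microdilution MIC (triplicate, CLSI) and 24-h thigh CFU change. Each index was fit to a sigmoidal Emax model. EI50, EI80 and stasis exposures were taken from each isolate's curve.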

Staphylococcus aureus [18] = test: Antimicrobial activity against Hospital-acquired methicillin-resistant Staphylococcus aureus isolate 56 by broth microdilution method; assay type: functional
In short: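 Tigecycline MIC by CLSI broth microdilution, run in triplicate; modal MIC reported. Isolates stored at –80°C in double-strength skim milk and subcultured twice on Trypticase soy agar with 5% sheep blood before use.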

Staphylococcus aureus [19] = test: Antimicrobial activity against methicillin-sensitive Staphylococcus aureus ATCC 29213 infected in neutropenic ICR mouse assessed as change in bacterial load after 24 hrs; assay type: functional
In short: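 Neutropenic ICR mice had both thighs inoculated with ~10^7 CFU/ml; dosing began 2 h later. Groups of three received 1.56–400 mg/kg/day sc as single or divided doses, with saline-dosed controls. Thighs were homogenized and plated on blood agar at 24 h. Read-out was the log10 CFU/ml change relative to 0-h controls.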

[20] = Tmax in neutropenic ICR mouse infected with Staphylococcus aureus ATCC 29213 at 50 mg/kg, sc by HPLC; assay type: ADME, organism-based; parameters: dose 50 mg/kg, route subcutaneous; conditions: in vivo; in short: as §1
[21] = r2 for fAUC/MIC in community acquired methicillin-resistant Staphylococcus aureus isolate 156-infected neutropenic ICR mouse
[22] = fAUC/MIC in methicillin-sensitive Staphylococcus aureus ATCC 25923-infected neutropenic ICR mouse at stasis dose; assay type: functional; in short: as §2
[23] = r2 for fAUC/MIC in hospital-acquired methicillin-resistant Staphylococcus aureus isolate 152-infected neutropenic ICR mouse
[24] = r2 of fT>MIC in methicillin-sensitive Staphylococcus aureus ATCC 25923-infected neutropenic ICR mouse
[25] = r2 for fCmax/MIC in community acquired methicillin-resistant Staphylococcus aureus isolate 156-infected neutropenic ICR mouse
[26] = fAUC/MIC in methicillin-sensitive Staphylococcus aureus ATCC 25923-infected neutropenic ICR mouse at 80% effective exposure index; assay type: functional
[27] = fAUC/MIC in methicillin-sensitive Staphylococcus aureus ATCC 29213-infected neutropenic ICR mouse at 50% effective exposure index; assay type: functional; in short: as §4
[28] = r2 for fAUC/MIC in methicillin-sensitive Staphylococcus aureus ATCC 25923-infected neutropenic ICR mouse

Work on `CN(C)c1cc(NC(=O)CNC(C)(C)C)c(O)c2c1C[C@H]1C[C@H]3[C@H](N(C)C)C(O)=C(C(N)=O)C(=O)[C@@]3(O)C(O)=C1C2=O` [TIGECYCLINE] yielded a half-life [1] of 632 min, a fraction unbound [2] of 0.188 and a fAUC/MIC [3] of 1.5. It also gave a fAUC (Serum) of 200 ng·h/mL, a fAUC/MIC [4] of 5 and a r2 [5] of 0.511%. It also gave a log10CFU/ml (Staphylococcus aureus [6]) of 1.8, a fraction unbound [7] of 0.188 and a fAUC/MIC [8] of 1.6. For the same molecule, the log10CFU/ml (Staphylococcus aureus [9]) was 1.8, the Tmax [10] was 31.8 min and the CFU (Staphylococcus aureus [11]) was 1.5. The fAUC/MIC [12] was 2.5, the Cmax [13] was 12200 ng/mL and the fAUC/MIC [14] was 3.6. The fAUC/MIC [15] was 4.2, the AUC(0-t) at 24 h [16] was 4800 ng·h/mL and the fAUC/MIC [17] was 0.5. The MIC (Staphylococcus aureus [18]) was 0.5 µg/mL (≈ 0.854 µM), the log10CFU/ml (Staphylococcus aureus [19]) was 2.3 and the Tmax [20] was 44.4 min. For the same molecule, the r2 [21] was 0.97, the fAUC/MIC [22] was 5.3 and the r2 [23] was 0.997. For the same molecule, the r2 [24] was 0.872%, the r2 [25] was 0.88 and the fAUC/MIC [26] was 7. It also gave a fAUC/MIC [27] of 0.6 and a r2 [28] of 0.877.
